Experimental findings from ChEMBL document CHEMBL1134521, “Characterization of melanocortin NDP-MSH agonist peptide fragments at the mouse central and peripheral melanocortin receptors” (J Med Chem, 2001) are described below.

One assay has as its target Melanocortin receptor 4 (Mus musculus, UniProt P56450). Kind of assay: Functional activity at the mouse melanocortin 4 receptor. The gist of the method: (§1)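 HEK-293 cells stably expressing the mouse receptor (calcium phosphate transfection, G418 1 mg/mL), transfected with CRE/β-galactosidase reporter. Lysates read at OD405 with ONPG at 37 °C, normalized to protein and forskolin (10^-4 M) response. EC50 from curve fit, at least three independent experiments.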

Assay [1] has as its target T1, Melanocortin receptor 3 (Mus musculus, UniProt P33033). Kind of assay: Functional activity at the mouse melanocortin 3 receptor. Summed up: as §1
Assay [2] addresses T2, Melanocortin receptor 5 (Mus musculus, UniProt P41149). Kind of assay: Functional activity at the mouse melanocortin 5 receptor. The gist of the method: as §1
Assay [3] concerns the target T3, Melanocyte-stimulating hormone receptor (Mus musculus, UniProt Q01727). The experiment in a line: Functional activity at the mouse melanocortin 1 receptor. The gist of the method:
as §1

Assay [4] addresses T2, Melanocortin receptor 5. The experiment in a line: Functional activity at the mouse melanocortin 5 receptor at 100 uM; Slight agonist.
The target in assay [5] is T3, Melanocyte-stimulating hormone receptor. Kind of assay: Functional activity at the mouse melanocortin 1 receptor at 100 uM; Slight agonist.
For assay [6], the target named is T1, Melanocortin receptor 3. The experiment in a line: Functional activity at the mouse melanocortin 3 receptor at 100 uM; Slight agonist.

Each structure is given as a SMILES string. Where a SMILES comes first, the peptide text is derived from it. [ ]: non-standard residue; d: D form.

T2 sequence (P41149 whole entry): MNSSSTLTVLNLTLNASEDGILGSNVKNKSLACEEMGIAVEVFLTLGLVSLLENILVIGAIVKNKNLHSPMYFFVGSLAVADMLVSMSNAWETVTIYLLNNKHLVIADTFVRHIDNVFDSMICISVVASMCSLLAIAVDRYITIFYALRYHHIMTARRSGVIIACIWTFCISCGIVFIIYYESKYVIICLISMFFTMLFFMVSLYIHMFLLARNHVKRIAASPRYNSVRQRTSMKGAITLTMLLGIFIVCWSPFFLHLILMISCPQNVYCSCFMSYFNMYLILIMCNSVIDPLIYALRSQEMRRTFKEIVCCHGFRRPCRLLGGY
Sequence of Melanocortin receptor 4 (P56450 whole entry): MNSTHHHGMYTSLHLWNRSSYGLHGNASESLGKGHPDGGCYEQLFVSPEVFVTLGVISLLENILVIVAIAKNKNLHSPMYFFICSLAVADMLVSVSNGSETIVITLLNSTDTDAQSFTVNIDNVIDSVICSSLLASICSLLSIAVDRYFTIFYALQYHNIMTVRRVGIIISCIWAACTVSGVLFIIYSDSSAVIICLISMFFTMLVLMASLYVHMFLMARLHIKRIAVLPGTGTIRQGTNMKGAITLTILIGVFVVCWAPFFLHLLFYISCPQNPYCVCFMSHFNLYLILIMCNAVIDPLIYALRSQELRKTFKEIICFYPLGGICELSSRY
T3 sequence (Q01727 whole entry): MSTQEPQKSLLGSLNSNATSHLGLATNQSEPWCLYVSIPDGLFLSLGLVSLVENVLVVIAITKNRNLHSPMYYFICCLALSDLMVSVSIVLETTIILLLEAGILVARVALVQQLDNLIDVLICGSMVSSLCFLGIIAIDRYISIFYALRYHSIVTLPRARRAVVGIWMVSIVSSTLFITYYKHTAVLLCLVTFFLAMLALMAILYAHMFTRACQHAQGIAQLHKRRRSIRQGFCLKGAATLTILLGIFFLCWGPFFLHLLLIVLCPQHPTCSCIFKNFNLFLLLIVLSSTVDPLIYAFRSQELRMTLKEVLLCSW
T1 sequence (P33033 whole entry): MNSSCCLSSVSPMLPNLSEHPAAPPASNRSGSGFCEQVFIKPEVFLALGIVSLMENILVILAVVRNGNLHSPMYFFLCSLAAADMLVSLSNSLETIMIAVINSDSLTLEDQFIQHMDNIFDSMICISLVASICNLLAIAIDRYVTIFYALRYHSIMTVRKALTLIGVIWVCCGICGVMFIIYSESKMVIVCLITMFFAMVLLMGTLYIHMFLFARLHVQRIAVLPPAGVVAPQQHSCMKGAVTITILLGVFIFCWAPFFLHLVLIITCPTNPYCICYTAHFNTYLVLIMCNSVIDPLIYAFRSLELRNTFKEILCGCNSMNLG

A word on the EC50: it is the concentration at which the effect is half-maximal. The low end stands for an effect from little substance, the high end for a need for much substance. Consider `CCCC[C@H](NC(=O)[C@H](CO)NC(=O)[C@H](Cc1ccc(O)cc1)NC(=O)[C@H](CO)NC(C)=O)C(=O)N[C@@H](CCC(=O)O)C(=O)N[C@@H](Cc1cnc[nH]1)C(=O)N[C@H](Cc1ccccc1)C(=O)N[C@@H](CCCNC(=N)N)C(=O)N[C@@H](Cc1c[nH]c2ccccc12)C(N)=O`, for which the 50% effective concentration (EC50) on Melanocortin receptor 4 stood at 0.78 nM; on Melanocortin receptor 3 [1], 0.29 nM; on Melanocortin receptor 5 [2] it was 0.53 nM; in assay [3], 0.036 nM.

In the case of `CC(=O)N[C@@H](Cc1ccccc1)C(=O)N[C@@H](CCCN=C(N)N)C(=O)N[C@@H](Cc1c[nH]c2ccccc12)C(N)=O` (Ac-Phe-Arg-Trp-NH2), on Melanocortin receptor 5 [4], the EC50 entry is listed as “Partial agonist”.

As to `CCCC[C@H](NC(C)=O)C(=O)N[C@@H](CCC(=O)O)C(=O)N[C@@H](Cc1cnc[nH]1)C(=O)N[C@H](Cc1ccccc1)C(=O)N[C@@H](CCCNC(=N)N)C(=O)N[C@@H](Cc1c[nH]c2ccccc12)C(=O)NCC(=O)N[C@@H](CCCCN)C(=O)N1CCC[C@H]1C(=O)N[C@H](C(N)=O)C(C)C`, the EC50 stood at 0.32 nM on Melanocortin receptor 4, 0.11 nM at Melanocortin receptor 3 [1], 0.46 nM at Melanocortin receptor 5 [2] and 0.021 nM in assay [3].

`CC(=O)N[C@@H](Cc1ccccc1)C(=O)N[C@@H](CCCNC(=N)N)C(=O)N[C@@H](Cc1c[nH]c2ccccc12)C(N)=O` (Ac-Phe-Arg-Trp-NH2): the EC50 was more than 100000 nM on Melanocortin receptor 4, more than 100000 nM on Melanocortin receptor 3 [1] and 5870 nM in assay [3].

Turning to `CC(=O)N[C@@H](Cc1c[nH]cn1)C(=O)N[C@@H](Cc1ccccc1)C(=O)N[C@@H](CCCN=C(N)N)C(=O)N[C@H](Cc1c[nH]c2ccccc12)C(N)=O`, the EC50 on Melanocortin receptor 4 is 6620 nM; at Melanocortin receptor 5 [2], 317 nM.

`CC(=O)N[C@@H](CCC(=O)O)C(=O)N[C@@H](Cc1c[nH]cn1)C(=O)N[C@H](Cc1ccccc1)C(=O)N[C@@H](CCCN=C(N)N)C(=O)N[C@@H](Cc1c[nH]c2ccccc12)C(N)=O`: the EC50 at Melanocortin receptor 4 amounted to 4.31 nM; at Melanocortin receptor 3 [1], 15.2 nM; at Melanocortin receptor 5 [2], 0.42 nM; in assay [3], 8.94 nM.

Regarding `CC(=O)N[C@@H](Cc1cnc[nH]1)C(=O)N[C@H](Cc1ccccc1)C(=O)N[C@@H](CCCNC(=N)N)C(=O)N[C@H](Cc1c[nH]c2ccccc12)C(N)=O`, the EC50 stood at 154 nM at Melanocortin receptor 4 and 61.3 nM at Melanocortin receptor 5 [2].

In the case of `CC(=O)N[C@@H](Cc1cnc[nH]1)C(=O)N[C@H](Cc1ccccc1)C(=O)N[C@@H](CCCN=C(N)N)C(=O)N[C@@H](Cc1c[nH]c2ccccc12)C(N)=O`, the EC50 was 10.2 nM at Melanocortin receptor 4 and 3.46 nM on Melanocortin receptor 5 [2].

Take `CCCC[C@H](NC(=O)[C@H](CO)NC(=O)[C@H](Cc1ccc(O)cc1)NC(=O)[C@H](CO)NC(C)=O)C(=O)N[C@@H](CCC(=O)O)C(=O)N[C@@H](Cc1c[nH]cn1)C(=O)N[C@H](Cc1ccccc1)C(=O)N[C@@H](CCCN=C(N)N)C(=O)N[C@@H](Cc1c[nH]c2ccccc12)C(=O)NCC(=O)N[C@@H](CCCCN)C(N)=O`: the EC50 came to 0.44 nM on Melanocortin receptor 4, 0.16 nM at Melanocortin receptor 3 [1], 0.46 nM on Melanocortin receptor 5 [2] and 0.018 nM in assay [3].

Turning to `CC(=O)N[C@@H](Cc1c[nH]cn1)C(=O)N[C@@H](Cc1ccccc1)C(=O)N[C@@H](CCCN=C(N)N)C(=O)N[C@@H](Cc1c[nH]c2ccccc12)C(N)=O`, the EC50 at Melanocortin receptor 4 is 2110 nM; at Melanocortin receptor 5 [2], 103 nM.

Take `CC(=O)N[C@H](Cc1ccccc1)C(=O)N[C@@H](CCCN=C(N)N)C(=O)N[C@H](Cc1c[nH]c2ccccc12)C(N)=O`: the EC50 entry in assay [5] is “Partial agonist”; at Melanocortin receptor 4, 11200 nM; on Melanocortin receptor 3 [1] it was more than 100000 nM; on Melanocortin receptor 5 [2] it was 6880 nM.

Turning to `CC(=O)N[C@@H](Cc1c[nH]cn1)C(=O)N[C@H](Cc1ccccc1)C(=O)N[C@@H](CCCN=C(N)N)C(=O)N[C@@H](Cc1c[nH]c2ccccc12)C(=O)NCC(=O)N[C@@H](CCCCN)C(=O)N1CCC[C@H]1C(=O)N[C@H](C(N)=O)C(C)C`, the EC50 was 0.45 nM on Melanocortin receptor 4, 6.82 nM at Melanocortin receptor 3 [1], 0.17 nM on Melanocortin receptor 5 [2] and 0.49 nM in assay [3].

For the compound `CCCC[C@H](NC(C)=O)C(=O)N[C@@H](CCC(=O)O)C(=O)N[C@@H](Cc1c[nH]cn1)C(=O)N[C@H](Cc1ccccc1)C(=O)N[C@@H](CCCN=C(N)N)C(=O)N[C@@H](Cc1c[nH]c2ccccc12)C(=O)NCC(N)=O`, the EC50 amounted to 0.94 nM at Melanocortin receptor 4, 0.39 nM at Melanocortin receptor 3 [1], 0.59 nM at Melanocortin receptor 5 [2] and 0.045 nM in assay [3].

For `CC(=O)N[C@H](Cc1ccccc1)C(=O)N[C@@H](CCCN=C(N)N)C(=O)N[C@@H](Cc1c[nH]c2ccccc12)C(N)=O` (Ac-[dF]-Arg-Trp-NH2), the EC50 result at Melanocortin receptor 3 [6] is “Partial agonist”; on Melanocortin receptor 4 it was 2320 nM; on Melanocortin receptor 5 [2] it was 1660 nM; in assay [3], 4540 nM.

For `CCCC[C@H](NC(C)=O)C(=O)N[C@@H](CCC(=O)O)C(=O)N[C@@H](Cc1c[nH]cn1)C(=O)N[C@H](Cc1ccccc1)C(=O)N[C@@H](CCCN=C(N)N)C(=O)N[C@@H](Cc1c[nH]c2ccccc12)C(N)=O`, the EC50 at Melanocortin receptor 4 was determined as 0.45 nM; on Melanocortin receptor 3 [1] it was 0.26 nM; at Melanocortin receptor 5 [2], 0.39 nM; in assay [3] it was 0.034 nM.
